Two molecules from ChEMBL document CHEMBL3612017, “Rigidified A3 Adenosine Receptor Agonists: 1-Deazaadenine Modification Maintains High in Vivo Efficacy” (ACS Med Chem Lett, 2015) can be followed below.

Series [1] addresses T1, Adenosine receptor A3 (Homo sapiens, UniProt P0DMS8).
T1 sequence (P0DMS8 whole entry): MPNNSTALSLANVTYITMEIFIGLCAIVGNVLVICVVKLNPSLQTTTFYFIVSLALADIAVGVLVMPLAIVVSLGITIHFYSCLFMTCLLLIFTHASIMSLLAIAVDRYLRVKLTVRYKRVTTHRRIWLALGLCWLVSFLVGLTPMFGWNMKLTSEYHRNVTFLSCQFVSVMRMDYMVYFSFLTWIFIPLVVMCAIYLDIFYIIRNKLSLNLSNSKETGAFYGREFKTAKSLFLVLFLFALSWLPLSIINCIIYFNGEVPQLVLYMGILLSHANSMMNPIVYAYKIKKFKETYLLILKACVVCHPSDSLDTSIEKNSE
As to the kind of experiment: Agonist activity at human adenosine A3 receptor expressed in CHO cells assessed as inhibition of cAMP production. The class given is functional, cell-based. Put shortly:
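Read-out was inhibition of cyclic AMP production in membranes prepared from CHO cells expressing the human A3 receptor. The value is an EC50 with full agonism assessed.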
In general terms: Changes in cAMP serve as a functional read-out for many G protein-coupled receptors.

The target in series [2] is T1, Adenosine receptor A3. As to the kind of experiment: Displacement of [125I]N6-(4-amino-3-iodobenzyl)adenosine-5'-N-methyluronamide from human adenosine A3 receptor expressed in CHO cell membranes. On the technique in general: Displacement assays read how much labelled ligand stays bound in the presence of the test substance.
In series [3] the target is T2, Adenosine receptor A3 (Mus musculus, UniProt Q61618).
T2 sequence (Q61618 whole entry): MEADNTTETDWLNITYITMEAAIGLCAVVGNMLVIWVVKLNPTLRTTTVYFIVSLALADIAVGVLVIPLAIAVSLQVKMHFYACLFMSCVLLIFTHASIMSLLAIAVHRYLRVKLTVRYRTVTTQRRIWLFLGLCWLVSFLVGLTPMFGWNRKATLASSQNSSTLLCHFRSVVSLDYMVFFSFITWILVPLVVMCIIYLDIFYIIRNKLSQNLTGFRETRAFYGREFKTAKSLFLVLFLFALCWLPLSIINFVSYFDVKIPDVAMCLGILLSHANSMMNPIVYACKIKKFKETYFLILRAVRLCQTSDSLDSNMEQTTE
As to the kind of experiment: Binding affinity to mouse adenosine A3 receptor expressed in HEK293 cell membranes. The procedure, abridged: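 Radioligand binding used membranes of HEK293 cells expressing the mouse or the canine A3 receptor.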

Series [4] relates to Mus musculus. As to the kind of experiment: Analgesic activity in mouse chronic constriction injury model of neuropathic pain assessed as time duration protection hind paw mechanoallodynia of sciatic nerve at 3 umol/kg administered through oral gavage at point of peak pain on day 7. The class given is functional. Put shortly:
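In CCI mice, 3 μmol/kg was given p.o. on day 7. The time course of protection against hind paw mechanoallodynia was followed, n = 4. Data were mean ± SEM, analysed by two-tailed two-way ANOVA with Bonferroni comparisons versus day 0.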

The subject of series [5] is Mus musculus. As to the kind of experiment: Analgesic activity in mouse chronic constriction injury model of neuropathic pain assessed as time of peak protection at 0.3 to 30 umol/kg administered through oral gavage at point of peak pain on day 7. The class given is functional. The procedure, abridged:
(§1)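 Mice had sciatic nerve chronic constriction injury. Compound was given by oral gavage on day 7, at peak pain. Mechanoallodynia was scored on the ipsilateral and contralateral hind paws at the 1 h and 3 h time points, as % protection. n = 4 per group, some n = 3.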

The target in series [6] is T3, Adenosine receptor A2b (Homo sapiens) (UniProt P29275).
T3 sequence (whole entry): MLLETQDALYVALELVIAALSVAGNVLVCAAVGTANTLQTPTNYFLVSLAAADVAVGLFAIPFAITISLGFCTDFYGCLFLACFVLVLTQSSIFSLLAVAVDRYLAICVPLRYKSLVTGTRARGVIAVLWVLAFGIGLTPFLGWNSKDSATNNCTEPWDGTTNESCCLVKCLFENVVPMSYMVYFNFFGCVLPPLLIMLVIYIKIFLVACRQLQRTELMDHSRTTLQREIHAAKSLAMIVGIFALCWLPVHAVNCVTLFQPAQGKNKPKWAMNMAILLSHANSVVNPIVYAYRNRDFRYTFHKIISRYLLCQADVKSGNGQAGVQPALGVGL
As to the kind of experiment: Displacement of [3H]MRS1754 from human adenosine A2B receptor expressed in HEK293 cell membranes at 10 uM.

For series [7], the system named is Mus musculus. As to the kind of experiment: Analgesic activity in mouse chronic constriction injury model of neuropathic pain assessed as protection of ipsilateral hind paw mechanoallodynia of sciatic nerve at 0.3 to 30 umol/kg administered through oral gavage at point of peak pain on day 7 measured at 3 hrs. It counts as functional. Put shortly: as §1
Series [8] has as its target 5-hydroxytryptamine receptor 2B (Homo sapiens, UniProt P41595). As to the kind of experiment: Binding affinity to 5HT2B receptor (unknown origin). The settings on record: read-out: Ki.
Series [9] relates to Mus musculus. As to the kind of experiment: Analgesic activity in mouse chronic constriction injury model of neuropathic pain assessed as protection of ipsilateral hind paw mechanoallodynia of sciatic nerve at 0.3 to 30 umol/kg administered through oral gavage at point of peak pain on day 7 relative to control measured at 1 hr. The class given is functional. Put shortly:
as §1

Series [10] deals with T4, Adenosine receptor A1 (Homo sapiens) (UniProt P30542).
T4 sequence (whole entry): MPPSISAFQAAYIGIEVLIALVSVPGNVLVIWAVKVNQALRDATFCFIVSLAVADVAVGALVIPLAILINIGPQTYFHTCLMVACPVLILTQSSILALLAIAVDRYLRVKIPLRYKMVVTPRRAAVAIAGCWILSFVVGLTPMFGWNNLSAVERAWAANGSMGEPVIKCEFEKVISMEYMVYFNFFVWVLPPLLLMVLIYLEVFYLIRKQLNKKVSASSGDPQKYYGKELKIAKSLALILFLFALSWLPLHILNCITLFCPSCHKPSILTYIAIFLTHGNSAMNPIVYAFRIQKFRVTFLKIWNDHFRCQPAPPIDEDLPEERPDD
As to the kind of experiment: Displacement of [3H]N6-R-phenylisopropyladenosine from human adenosine A1 receptor expressed in CHO cell membranes at 10 uM. Put shortly:
(§2)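 Radioligand binding at the human receptor subtypes. Nonspecific binding was defined with adenosine 5′-N-ethyluronamide (10 μM). Ki values came from displacement curves, mean ± SEM, n = 3 unless noted. Single-point data were expressed as % inhibition of binding at 10 μM.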

In series [11] the target is Adenosine receptor A2a (Homo sapiens) (UniProt P29274). As to the kind of experiment: Displacement of [3H]2-[p-(2-carboxyethyl)phenyl-ethylamino]-5'-Nethylcarboxamidoadenosine from human adenosine A2A receptor expressed in HEK293 cell membranes at 10 uM. The procedure, abridged: as §2
Chain of Adenosine receptor A2a (Homo sapiens) (P29274 whole entry): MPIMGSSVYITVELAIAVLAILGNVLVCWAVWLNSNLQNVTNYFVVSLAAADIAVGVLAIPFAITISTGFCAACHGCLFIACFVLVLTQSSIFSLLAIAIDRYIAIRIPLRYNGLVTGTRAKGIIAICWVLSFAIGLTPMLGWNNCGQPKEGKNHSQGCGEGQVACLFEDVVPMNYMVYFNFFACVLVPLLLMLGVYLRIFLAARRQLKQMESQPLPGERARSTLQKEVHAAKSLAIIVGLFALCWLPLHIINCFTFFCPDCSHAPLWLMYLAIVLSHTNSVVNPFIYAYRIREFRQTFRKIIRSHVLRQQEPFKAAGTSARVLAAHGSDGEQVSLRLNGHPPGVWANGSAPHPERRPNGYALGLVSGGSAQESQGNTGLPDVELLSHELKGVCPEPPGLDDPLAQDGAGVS
For series [12], the system named is Mus musculus. As to the kind of experiment: Effect on contralateral side hind paw in mouse chronic constriction injury model of neuropathic pain at 0.3 to 30 umol/kg administered through oral gavage at point of peak pain on day 7. It counts as ADME, organism-based. As to conditions: in vivo. The procedure, abridged: as §1
Series [13] has as its target T5, Adenosine receptor A3 (Canis lupus familiaris, UniProt Q28309).
T5 sequence (Q28309 whole entry): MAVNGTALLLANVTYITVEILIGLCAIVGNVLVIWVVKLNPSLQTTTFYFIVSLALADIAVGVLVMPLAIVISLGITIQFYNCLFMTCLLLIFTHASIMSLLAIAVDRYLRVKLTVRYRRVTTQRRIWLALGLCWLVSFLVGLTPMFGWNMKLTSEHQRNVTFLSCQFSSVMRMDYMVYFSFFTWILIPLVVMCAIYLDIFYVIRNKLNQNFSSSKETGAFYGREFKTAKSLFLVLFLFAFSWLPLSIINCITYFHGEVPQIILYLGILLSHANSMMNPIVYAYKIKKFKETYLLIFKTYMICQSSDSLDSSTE
As to the kind of experiment: Binding affinity to canine adenosine A3 receptor expressed in HEK293 cell membranes. The settings on record: read-out: Ki. The procedure, abridged:
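Radioligand binding used membranes of HEK293 cells expressing the mouse or the canine A3 receptor. Affinities were given as Ki in nM, mean ± SEM, n = 3.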

Series [14] relates to Mus musculus. As to the kind of experiment: Analgesic activity in intraperitoneally dosed mouse chronic constriction injury model of neuropathic pain assessed as time of peak protection. It counts as functional.
The subject of series [15] is Mus musculus. As to the kind of experiment: Analgesic activity in intraperitoneally dosed mouse chronic constriction injury model of neuropathic pain. It counts as functional. The settings on record: ip.

SMILES strings stand for the structures.

Chain of 5-hydroxytryptamine receptor 2B (P41595 whole entry): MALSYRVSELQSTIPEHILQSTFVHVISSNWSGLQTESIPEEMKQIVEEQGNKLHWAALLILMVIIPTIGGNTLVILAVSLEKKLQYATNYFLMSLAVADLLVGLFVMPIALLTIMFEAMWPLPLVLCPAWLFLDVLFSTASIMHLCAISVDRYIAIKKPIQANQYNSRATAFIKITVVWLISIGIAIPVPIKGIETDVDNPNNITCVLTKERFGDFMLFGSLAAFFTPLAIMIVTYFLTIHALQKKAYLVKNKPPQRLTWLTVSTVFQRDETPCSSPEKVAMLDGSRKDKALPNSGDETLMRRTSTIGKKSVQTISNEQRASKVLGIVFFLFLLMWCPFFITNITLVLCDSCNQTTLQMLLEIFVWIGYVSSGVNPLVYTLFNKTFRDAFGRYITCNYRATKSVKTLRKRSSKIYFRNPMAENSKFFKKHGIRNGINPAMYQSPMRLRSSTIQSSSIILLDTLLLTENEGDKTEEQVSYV

The term EC50 denotes the concentration needed to bring the measured effect to its halfway point. One may read the Ki as the dissociation constant of the complex between target and ligand, obtained from inhibition or displacement. Usually inhibition stands for how much of the control response was suppressed. A high value points to a response far below the control. As usually defined, the Emax is the greatest response seen or fitted, relative to the assay's reference. As to `CCNc1cc(C#Cc2ccc(Cl)s2)nc2c1ncn2[C@H]1[C@H](O)[C@H](O)[C@]2(C(=O)NC)C[C@H]12`, the EC50 at Adenosine receptor A3 [1] was 0.0015 µM. The Ki at Adenosine receptor A3 [2] was 0.0017 µM; at Adenosine receptor A3 [3], 0.016 µM; in series [8], 2.5 µM; at Adenosine receptor A3 [13], 0.049 µM. Also, the Time stood at 5 h in the series on Mus musculus [4] and 1 h with Mus musculus [5]. Moreover, the figures for the inhibition in series [6], in series [10] and in series [11] were 17%, 10% and 0%, respectively. For the same molecule, the Activity in the series on Mus musculus [7] is recorded as 84%; in the series with Mus musculus [12], “Non-toxic”. Besides, the maximal response (Emax) with Mus musculus [9] came out at 93%.
Usually ED50 stands for the dose at which the effect has come halfway, by size or by number of responders. A high value points to weaker potency. In the case of `NCC1(CC(=O)O)CCCCC1` [GABAPENTIN], in the series on Mus musculus [14], the Time came out at 1 h. Also, in the series on Mus musculus [15], the ED50 amounted to 140 µmol/kg.
